# Compound activity (PubChem BioAssay)
# S100A4 MyoIIA: inhibitors of human S100A4 binding to myosin IIA peptide | P26447 | S100A4/TAMRA-MyoIIA peptide fluorescence polarization | inhibition, % at 10.7 µM | actives 0.14% (n = 360,000) | AID 652163;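 active = mean inhibition of at least 70% across replicates, with every replicate also reaching that level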
# Target sequence (P26447 whole entry, looked up): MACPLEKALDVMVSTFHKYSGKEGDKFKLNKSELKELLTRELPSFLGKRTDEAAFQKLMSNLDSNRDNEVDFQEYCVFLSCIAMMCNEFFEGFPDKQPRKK
#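 incubation = readout 5 min after mixing, signal stable up to 60 min | system = S100A4 monomer protein | buffer or medium = HEPES pH 7.2 with CaCl2, KCl, NaCl, DTT, Triton | benchmarks = neutral control DMSO, positive control TFP | also added = fluorescent myosin IIA peptide, 5 nM | compound dosing = one concentration per compound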
# CFTR F508del cor: CFTR F508del correction in bronchial cells; CFBE cells, YFP halide quenching; stimulated with forskolin plus potentiator P3; % fluorescence drop versus neutral controls; activity (quench increase), % at 7.58 µM; actives 0.36% (n = 350,000);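 active = mean added fluorescence quench of at least 8% versus neutral control, with both replicates also reaching 8%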;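 also: cells transiently co-express mutant CFTR-F508del with the halide-sensitive YFP; corrector assay measuring rescue of mutant channel to the surface after 24 h compound exposure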
# FGF22 binding-1: binders of recombinant human FGF22 by thermal shift; Q9HCT0; SYPRO orange fluorescence; percent of sucrose octasulfate shift, DMSO zero; activity (Tm shift, normalised), % at 9.99 µM; actives 1.5% (n = 340,000); AID 651658;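 active = mean Tm shift, scaled 0 neutral to 100 positive control, at about 1.3% or above, every replicate too, limit read from the data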
# Target sequence (Q9HCT0 whole entry, looked up): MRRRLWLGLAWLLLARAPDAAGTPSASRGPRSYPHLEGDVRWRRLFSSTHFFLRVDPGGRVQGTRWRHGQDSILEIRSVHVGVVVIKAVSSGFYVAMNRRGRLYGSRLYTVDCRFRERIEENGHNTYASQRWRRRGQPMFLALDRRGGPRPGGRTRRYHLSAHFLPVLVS
# dFosB act: mouse delta FosB homodimer activation | P13346 | purified delta FosB, TAMRA-CDK5 oligo fluorescence polarization; percent of positive-control signal above neutral wells | activation, % at 25 µM | actives 0.99% (n = 340,000) | AID 493131;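 active = mean activation above about 17%, with every replicate also reaching it, limit read from the data, passing the limit was not always enough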
# Target sequence (P13346 whole entry, looked up): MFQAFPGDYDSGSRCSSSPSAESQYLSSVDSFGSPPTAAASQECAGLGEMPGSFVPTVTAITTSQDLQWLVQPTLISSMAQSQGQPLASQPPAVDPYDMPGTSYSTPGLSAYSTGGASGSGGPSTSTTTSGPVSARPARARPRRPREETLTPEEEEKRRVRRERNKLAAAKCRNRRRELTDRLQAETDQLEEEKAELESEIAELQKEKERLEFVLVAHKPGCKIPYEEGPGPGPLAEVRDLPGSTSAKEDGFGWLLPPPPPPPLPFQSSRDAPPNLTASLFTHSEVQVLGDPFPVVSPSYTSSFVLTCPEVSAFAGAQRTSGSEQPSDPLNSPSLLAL
# FGF22 binding-2: binds human FGF22 shifting its melting temperature. shares compounds with FGF22 binding-1. recombinant FGF22 thermal shift, SYPRO orange fluorescence. thermal shift activity, °C (ΔTm) at 38 µM. actives 2% (n = 1,000). AID 720646;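 active = fitted rise in melting shift crosses a set limit at or below the top valid dose tested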
# FGF22 TSA: FGF22 (human) binding by thermal shift | 50 tested, under 10 active | Thermal shift assay, SYPRO orange, melting temperature shift | shares compounds with FGF22 binding-1 | Tm shift (activity), % at 38 µM | AID 743017;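 active = compounds whose fitted dose curve of melting temperature shift rises past a set threshold within the tested doses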
# TSA no protein: shows thermal shift signal without protein, FGF22 counter-screen; shares compounds with FGF22 binding-1; compound-only SYPRO orange thermal shift counter-screen, no protein; AC50, µM (series often up to 38 µM); actives 2% (n = 1,000);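 active = rising signal whose fitted curve reaches the 0.54 level within the top valid dose, showing a melting point, actives reach about 13 µM in these data; inactive = the rest, including activity in the opposite direction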; also: value is where the raw curve crosses a fixed level and not half-maximal
# The depositor's hits bear a star; i = inactive; / = no result shown; ! = not confirmed by another sample; [ ] = another dose, or the depositor's remark. Compounds with a hit are over-represented: about 2.2% of the library has one in this group of screens.
SMILES,S100A4 MyoIIA,CFTR F508del cor,FGF22 binding-1,dFosB act,FGF22 binding-2,TSA no protein,others
C[C@@H]1CN([C@H](C)CO)S(=O)(=O)c2ccc(C#CCN(C)C)cc2O[C@@H]1CN(C)Cc1ccccc1F,-5,-1,4.7*!,/,0.15,i,
C[C@@H]1CN([C@@H](C)CO)S(=O)(=O)c2ccc(C3=CCCCC3)cc2O[C@H]1CN(C)C(=O)CN(C)C,-46,0,1.3*,/,0.82,i,
CC(=O)Nc1ccccc1OCC(=O)NC(C)c1ccccc1 (configuration not stated),2,1,1,3,/,/,
Cc1noc(C)c1S(=O)(=O)N(C)C[C@H]1Oc2ccc(NS(=O)(=O)c3cccs3)cc2C(=O)N([C@@H](C)CO)C[C@H]1C,13,2,2.1*,/,0.12,i,
O=C(NCC[C@@H]1CC[C@H](NC(=O)c2cnccn2)[C@H](CO)O1)Nc1ccc(F)cc1,-10,0,9.1*,/,0.19[42 µM],i,
C/C=C/c1ccc2c(c1)O[C@@H](CN(C)C(=O)Nc1cc(F)ccc1F)[C@@H](C)CN([C@H](C)CO)S2(=O)=O,4,0,1.3*,/,-0.53[42 µM],i,
Clc1ccc(Nc2ccc(NCc3ccccc3)nn2)cc1,4,0,2.3*,3,0.014,i,FGF22 TSA=0
CN(C)c1ccc(C(=S)N2CCNCC2)cc1,/,/,/,2,/,/,
CCC(=O)N(NC1=NS(=O)(=O)c2ccccc21)S(=O)(=O)c1ccc(C)cc1,1,0,1.7*,0,-0.002,i,
O=C(C[C@H]1C[C@@H]2c3cc(NC(=O)NC4CCCC4)ccc3O[C@@H]2[C@H](CO)O1)NCc1ccc2c(c1)OCO2,0,-1,1.9*,/,-0.076,i,
Cc1ccc(NC(=O)c2ccc(S(=O)(=O)NCc3cccnc3)cc2)c(C)c1,12,0,1.6*,-1,0.067,i,
C[C@@H]1CCCCO[C@@H](CN(C)Cc2ccncc2)[C@H](C)CN([C@@H](C)CO)C(=O)c2cc(NC(=O)c3ccccc3)ccc2O1,-4,-1,0,/,/,/,
CO[C@H]1CN(C)C(=O)c2ccc(NC(=O)C3CCOCC3)cc2OC[C@H](C)N(Cc2cccnc2)C[C@H]1C,11,-2,0,/,/,/,
C/C(=N\NC(=O)c1ccncc1)c1cc2ccccc2o1,1,1,0,-7,/,/,
C[C@@H]1CN([C@@H](C)CO)C(=O)c2cc(NS(=O)(=O)c3ccc(F)cc3)ccc2O[C@@H]1CN(C)C(=O)Nc1ccc(F)cc1,2,0,0,/,/,/,
Cc1ccc2nc(CSc3nnc(-c4ccco4)n3-c3ccccc3)cc(=O)n2c1,/,/,/,-1,/,/,
COc1ccc2o/c(=N\O)c(C(=O)Nc3ccc(C)cc3)cc2c1,5,-2,2.3*,13,0.091,i,
Cc1ccc(S(=O)(=O)Nc2ccc3c(c2)CC(=O)N([C@@H](C)CO)C[C@H](C)[C@@H](CN(C)S(C)(=O)=O)O3)cc1,6,-4,2.2*,/,0.029,i,
O=C(Cc1n[nH]c(=O)[nH]c1=O)N/N=C/c1c(O)ccc2ccccc12,2,3,1.4*,5,/,10µM*,
O=C(Nc1cccc(C(F)(F)F)c1)c1cc2ncc(Br)cn2n1,3,-2,0,8,/,/,
Cc1noc(C)c1S(=O)(=O)N(C)C[C@@H]1Oc2ccc(NS(C)(=O)=O)cc2CC(=O)N([C@H](C)CO)C[C@H]1C,-2,0,0,/,/,/,
Cc1cnc(C(=O)NCCc2ccc(Cl)cc2)cn1,2,-1,0,1,/,/,
CC(C)N(C[C@H]1[C@H](c2ccccc2)[C@@H](CO)N1S(C)(=O)=O)C(=O)CN(C)C,3,-3,1.2*,/,0.088,i,
O=C(O)c1cccc(-n2cc(-c3cccc(C(F)(F)F)c3)cn2)c1,-2,-1,1.6*,-4,0.17,i,
COc1ccc(NC(=O)N[C@@H]2C=C[C@H](CC(=O)NCc3ccccn3)O[C@@H]2CO)cc1,6,0,0,/,/,/,
SMILES,S100A4 MyoIIA,CFTR F508del cor,FGF22 binding-1,dFosB act,FGF22 binding-2,TSA no protein,others
C[C@H](CO)N1C[C@H](C)[C@H](CN(C)C(=O)Nc2ccccc2)Oc2ccc(NC(=O)Nc3ccccc3)cc2CC1=O,-1,3,1.2*,/,0.13,i,
CN1C(=O)c2cc(NC(=O)Cc3ccccc3)ccc2OC[C@@H]2O[C@H](CC(=O)O)CC[C@H]21,2,0,1.4*,/,0.054,i,
O=C(N/N=C/c1sc(N2CCOCC2)nc1-c1ccccc1)c1ccccc1O,/,/,/,-2,/,/,
O=C(C[C@@H]1CC[C@H]2[C@@H](COC[C@@H](O)CN2C(=O)c2ccc(F)cc2)O1)Nc1nccs1,-16,2,0,/,/,/,
CCCn1c(CCC(=O)O)nc2cc(S(=O)(=O)N3CCCC3)ccc21,-47,2,30*,2,0.088,i,
COc1ccc(-c2ccc([C@H]3[C@H](CO)N4CCCCN(C(=O)c5ccc6c(c5)OCO6)C[C@@H]34)cc2)cc1,-5,-3,1.4*,/,0.037[42 µM],i,
COC(=O)C[C@H]1C=C[C@@H](NS(=O)(=O)c2ccc(OC)cc2)[C@@H](CO)O1,4,1,-1,/,/,/,
C[C@@H]1CCCCO[C@@H](CN(C)C(=O)c2ccccc2)[C@H](C)CN([C@@H](C)CO)C(=O)c2cc(NC(=O)CCC(F)(F)F)ccc2O1,15,-1,0,/,/,/,
C[C@@H]1CN([C@H](C)CO)C(=O)c2cccc(NC(=O)Nc3ccccc3)c2O[C@@H]1CN(C)S(=O)(=O)c1ccccc1,-3,-1,0,/,/,/,
CC(=O)c1ccc(OCCCC(=O)Nc2ccc(S(=O)(=O)N3CCOCC3)cc2)cc1,-2,2,1.9*,-8,-0.23,i,
C[C@H](CO)N1C[C@H](C)[C@@H](CN(C)C(=O)Nc2ccc(C(F)(F)F)cc2)OCCCC[C@H](C)Oc2ccc(N(C)C)cc2C1=O,/,3,/,/,/,/,
O=C(COC(=O)CNC(=O)c1ccccc1Cl)NC1CC1,3,2,0,1,/,/,
COc1ccc(CCC(C)NC(=O)Cc2ccc(OC)c(OC)c2)c(OC)c1 (configuration not stated),-27,-2,29*,3,0.073,i,
O=C(CNc1ccccc1OC(F)F)N1CCc2ccccc21,-1,/,1.4*,11,0.067,i,
COC(=O)C[C@@H]1C[C@@H]2c3cc(NC(=O)Nc4ccc(F)cc4)ccc3O[C@@H]2[C@H](CO)O1,/,-2,0,/,/,/,
O=C(N/N=C/c1ccsc1)c1c[nH]c2ccccc12,0,-1,3.7*,-7,-0.063,i,
COc1ccc(N(CC(=O)N/N=C/c2ccc(OC)c(OC)c2)S(=O)(=O)c2ccccc2)cc1,3,0,1.5*,-12,0.15,i,
N#CCSc1n[nH]c2nc3c(c(=O)n12)C1(CCCCC1)Cc1ccccc1-3,1,2,1.9*,-8,0.081,i,
